Active and inactive are the calls of the source.
Key:
[1] = target: Nitric oxide synthase, inducible (Homo sapiens, UniProt P35228); assay: Inhibition of cytokine-induced iNOS expressed in human A172 cells assessed as inhibition of NO formation; type: cell-based, A 172
Sf9 [2] = assay: Selectivity ratio, IC50 for ecNOS/IC50 for iNOS using tetracycline-induced system in SF9 cells; type: cell-based; conditions: Homo sapiens
Summary of the method: (§1)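 SF9 cells carrying a tetracycline-induced system expressing one NOS isoform (iNOS, ecNOS or bcNOS); cellular NO formation inhibition measured, compounds up to 10 µM.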

[3] = Inhibition of vaccinia virus system-induced human NOS expressed in BSC1 cells; type: cell-based; conditions: bsc-1
[4] = target: Nitric oxide synthase, inducible (Rattus norvegicus) (UniProt Q06518); assay: Activity against rat cerebellum iNOS upto 1 uM
Sequence of Nitric oxide synthase, inducible (Rattus norvegicus) (Q06518 whole entry): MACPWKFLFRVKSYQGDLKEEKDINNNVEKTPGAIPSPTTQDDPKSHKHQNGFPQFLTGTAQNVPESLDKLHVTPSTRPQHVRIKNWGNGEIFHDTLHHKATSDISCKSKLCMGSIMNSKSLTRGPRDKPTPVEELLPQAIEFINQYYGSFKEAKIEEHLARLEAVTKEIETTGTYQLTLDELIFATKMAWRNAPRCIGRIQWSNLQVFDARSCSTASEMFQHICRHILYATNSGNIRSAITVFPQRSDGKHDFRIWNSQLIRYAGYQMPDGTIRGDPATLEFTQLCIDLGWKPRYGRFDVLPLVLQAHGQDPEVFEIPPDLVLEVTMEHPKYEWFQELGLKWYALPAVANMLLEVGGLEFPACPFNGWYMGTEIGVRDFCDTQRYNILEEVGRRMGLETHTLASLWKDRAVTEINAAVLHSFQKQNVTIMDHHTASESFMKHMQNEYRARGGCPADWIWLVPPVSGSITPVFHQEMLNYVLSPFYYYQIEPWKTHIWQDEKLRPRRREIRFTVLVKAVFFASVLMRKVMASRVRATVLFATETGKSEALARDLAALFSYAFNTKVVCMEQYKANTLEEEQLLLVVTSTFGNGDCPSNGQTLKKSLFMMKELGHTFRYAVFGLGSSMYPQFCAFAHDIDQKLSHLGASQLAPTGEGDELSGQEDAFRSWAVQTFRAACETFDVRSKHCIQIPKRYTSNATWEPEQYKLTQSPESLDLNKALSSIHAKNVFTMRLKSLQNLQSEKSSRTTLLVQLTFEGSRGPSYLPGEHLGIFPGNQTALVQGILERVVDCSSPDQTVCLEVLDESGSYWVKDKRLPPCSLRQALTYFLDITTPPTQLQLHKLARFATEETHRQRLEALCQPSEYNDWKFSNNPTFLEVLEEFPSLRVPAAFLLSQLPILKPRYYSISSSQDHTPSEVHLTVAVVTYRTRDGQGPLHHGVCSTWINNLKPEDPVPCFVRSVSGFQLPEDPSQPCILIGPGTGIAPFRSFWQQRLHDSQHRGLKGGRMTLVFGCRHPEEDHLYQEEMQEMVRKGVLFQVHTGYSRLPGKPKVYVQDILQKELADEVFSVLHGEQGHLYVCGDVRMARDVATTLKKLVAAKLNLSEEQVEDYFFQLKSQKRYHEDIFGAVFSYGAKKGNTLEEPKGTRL

BSC-1 [5] = assay: Selectivity ratio, IC50 for bcNOS/IC50 for iNOS using vaccinia virus-induced system in BSC1 cells; type: cell-based; conditions: Homo sapiens
Summary of the method: (§2)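 For each compound, the IC50 against bcNOS (b/i) or ecNOS (e/i) is divided by the iNOS IC50 from the same BSC-1 vaccinia system.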

BSC-1 [6] = assay: Selectivity ratio, IC50 for ecNOS/IC50 for iNOS using vaccinia virus-induced system in BSC1 cells; type: cell-based; conditions: Homo sapiens; summary of the method: as §2
[7] = Inhibition of tetracycline system-induced human NOS expressed in SF9 cells; summary of the method: as §1
Sf9 [8] = assay: Selectivity ratio, IC50 for bcNOS/IC50 for iNOS using tetracycline-induced system in SF9 cells; type: cell-based; conditions: Homo sapiens; summary of the method: as §1
[9] = Bioavailability in po and iv dosed rat 10 mg/kg, po; type: ADME, organism-based; conditions: in vivo
[10] = Half life in dog at 3 mg/kg, iv; type: ADME, organism-based, Canis lupus familiaris; design: dose 3 mg/kg, route intravenous; conditions: in vivo
[11] = Bioavailability in dog at 3 mg/kg, po; type: ADME, organism-based, Canis lupus familiaris; conditions: in vivo
[12] = Clearance in dog at 3 mg/kg; type: ADME, organism-based, Canis lupus familiaris; design: dose 3 mg/kg; conditions: in vivo
[13] = Half life in rat at 10 mg/kg, iv; type: ADME, organism-based; design: dose 10 mg/kg, route intravenous; conditions: in vivo
Rattus norvegicus = assay: Amelioration of adjuvant-induced arthritis in sc dosed Lewis rat; type: functional, organism-based
Summary of the method: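 Adult male Lewis rats immunized intradermally at the proximal tail with Mycobacterium butyricum in incomplete Freund's adjuvant (10 mg/mL, 0.1 mL). Starting the next day, dosed subcutaneously at 3, 10 or 30 mg/kg or vehicle twice daily (12 h apart); naive group untreated; 10 rats per group. Weighed and clinically scored (0-4 per limb) 3 times weekly; radiological scoring; sacrifice at day 34-35.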

Sequence of Nitric oxide synthase, inducible (P35228 whole entry): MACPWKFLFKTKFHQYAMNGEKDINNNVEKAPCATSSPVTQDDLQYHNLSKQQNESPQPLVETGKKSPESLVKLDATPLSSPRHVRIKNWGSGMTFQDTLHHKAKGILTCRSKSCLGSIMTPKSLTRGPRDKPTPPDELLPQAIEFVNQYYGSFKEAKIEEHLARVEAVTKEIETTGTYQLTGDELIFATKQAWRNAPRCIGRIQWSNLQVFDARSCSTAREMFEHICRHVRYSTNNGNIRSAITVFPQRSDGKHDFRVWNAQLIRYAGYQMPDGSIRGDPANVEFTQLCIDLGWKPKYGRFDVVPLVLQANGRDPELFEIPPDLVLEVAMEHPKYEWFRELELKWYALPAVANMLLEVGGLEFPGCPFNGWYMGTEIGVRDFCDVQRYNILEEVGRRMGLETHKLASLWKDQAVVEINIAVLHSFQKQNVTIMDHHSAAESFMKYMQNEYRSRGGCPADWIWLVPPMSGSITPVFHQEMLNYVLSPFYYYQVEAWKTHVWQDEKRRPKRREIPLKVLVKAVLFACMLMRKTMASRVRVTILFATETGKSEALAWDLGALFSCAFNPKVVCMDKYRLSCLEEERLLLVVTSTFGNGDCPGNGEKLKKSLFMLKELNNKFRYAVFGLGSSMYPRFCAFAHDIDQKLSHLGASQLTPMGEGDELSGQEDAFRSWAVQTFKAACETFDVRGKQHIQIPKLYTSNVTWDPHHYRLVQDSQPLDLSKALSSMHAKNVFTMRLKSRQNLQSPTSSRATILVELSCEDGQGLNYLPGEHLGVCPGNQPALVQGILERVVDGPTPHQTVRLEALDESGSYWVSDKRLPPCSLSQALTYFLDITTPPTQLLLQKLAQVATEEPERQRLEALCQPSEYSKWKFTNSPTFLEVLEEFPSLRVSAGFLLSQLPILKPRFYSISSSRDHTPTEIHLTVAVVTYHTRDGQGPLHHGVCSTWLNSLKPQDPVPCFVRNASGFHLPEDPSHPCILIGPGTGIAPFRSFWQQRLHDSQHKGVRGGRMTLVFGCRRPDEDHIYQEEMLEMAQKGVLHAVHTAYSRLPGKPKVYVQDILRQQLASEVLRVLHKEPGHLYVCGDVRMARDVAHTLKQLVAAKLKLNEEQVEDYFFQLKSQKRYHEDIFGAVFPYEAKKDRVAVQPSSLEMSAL

`Cc1cc(N2CCN(C(=O)C(C)C)C(CC(=O)NCc3ccc4c(c3)OCO4)C2)nc(-n2ccnc2)n1` (stereo unspecified) showed an IC50 [1] of 1.9 nM, a Ratio IC50 (Sf9 [2]) of 240 and an IC50 [3] of 80 nM. For the same compound, the Activity [4] was “inactive”, the Ratio IC50 (BSC-1 [5]) was 80 and the Ratio IC50 (BSC-1 [6]) was > 300. It also gave an IC50 [7] of 46 nM and a Ratio IC50 (Sf9 [8]) of 120.
Work on `COC(=O)N1CCN(c2ccnc(-n3ccnc3)n2)[C@@H](CC(=O)NCc2ccc3c(c2)OCO3)C1` yielded an IC50 [1] of 0.24 nM, a Ratio IC50 (Sf9 [2]) of 32 and an IC50 [3] of 18 nM. For the same compound, the Activity [4] was “inactive”, the Ratio IC50 (BSC-1 [5]) was 6 and the Ratio IC50 (BSC-1 [6]) was 1100. For the same compound, the IC50 [7] was 10 nM and the Ratio IC50 (Sf9 [8]) was 16.
In the case of `O=C(NCCc1ccc2c(c1)OCO2)[C@H]1CCCN1c1ccnc(-n2ccnc2)n1`, the IC50 [1] is reported as 0.48 nM, the Ratio IC50 (Sf9 [2]) is reported as 181 and the IC50 [3] is reported as 25 nM. For the same compound, the Activity [4] was “inactive”, the Ratio IC50 (BSC-1 [5]) was 19 and the Ratio IC50 (BSC-1 [6]) was > 2000. For the same compound, the IC50 [7] was 11 nM and the Ratio IC50 (Sf9 [8]) was 74.
With `Cc1cc(N2CCC[C@@H]2C(=O)NCCc2ccc3c(c2)OCO3)nc(-n2ccnc2)n1` the IC50 [1] was 0.29 nM, the bioavailability [9] was 21% and the Ratio IC50 (Sf9 [2]) was 540. It also gave a half-life [10] of 2.5 h, a bioavailability [11] of 71% and a clearance [12] of 4.5 mL/min/kg. The IC50 [3] was 20 nM, the Activity [4] was “inactive” and the Ratio IC50 (BSC-1 [5]) was 62. For the same compound, the Ratio IC50 (BSC-1 [6]) was > 5000, the IC50 [7] was 14 nM and the half-life [13] was 0.7 h. For the same compound, the Ratio IC50 (Sf9 [8]) was 327 and the Activity (Rattus norvegicus) was “inactive”.
`COC(=O)N1CCN(c2ccnc(-n3ccnc3)n2)C(CC(=O)NCc2ccc3c(c2)OCO3)C1` (stereo unspecified) gave an IC50 [1] of 0.38 nM, a Ratio IC50 (Sf9 [2]) of 82 and an IC50 [3] of 24 nM. For the same compound, the Activity [4] was “inactive”, the Ratio IC50 (BSC-1 [5]) was 5 and the Ratio IC50 (BSC-1 [6]) was 1700. For the same compound, the IC50 [7] was 12 nM and the Ratio IC50 (Sf9 [8]) was 25.
In the case of `Cc1cc(N2CCN(C(=O)C(C)C)[C@H](CC(=O)NCc3ccc4c(c3)OCO4)C2)nc(-n2ccnc2)n1`, the IC50 [1] is reported as 0.75 nM, the Ratio IC50 (Sf9 [2]) is reported as 74 and the IC50 [3] is reported as 350 nM. For the same compound, the Activity [4] was “inactive”, the Ratio IC50 (BSC-1 [5]) was 29 and the Ratio IC50 (BSC-1 [6]) was > 400. For the same compound, the IC50 [7] was 130 nM and the Ratio IC50 (Sf9 [8]) was 80.
For `CCc1cc(N2CCC[C@@H]2CC(=O)NCc2ccc3c(c2)OCO3)nc(-n2ccnc2)n1`, the IC50 [1] was 0.13 nM, the Ratio IC50 (Sf9 [2]) was 65 and the IC50 [3] was 7.5 nM. The Activity [4] was “inactive”, the Ratio IC50 (BSC-1 [5]) was 15 and the Ratio IC50 (BSC-1 [6]) was 7800. The IC50 [7] was 7.1 nM and the Ratio IC50 (Sf9 [8]) was 18.
Compound `Cc1cc(N2CCC[C@@H]2CC(=O)NCc2ccc3c(c2)OCO3)nc(-n2ccnc2)n1` has an IC50 [1] of 0.12 nM, a Ratio IC50 (Sf9 [2]) of 91 and an IC50 [3] of 5.9 nM. For the same compound, the Activity [4] was “inactive”, the Ratio IC50 (BSC-1 [5]) was 8 and the Ratio IC50 (BSC-1 [6]) was 1000. The IC50 [7] was 4.5 nM and the Ratio IC50 (Sf9 [8]) was 27.
In the case of `CCOC(=O)CN1CCN(c2ccnc(-n3ccnc3)n2)C(CC(=O)NCc2ccc3c(c2)OCO3)C1` (stereo unspecified), the IC50 [1] is reported as 0.93 nM, the IC50 [3] is reported as 4.9 nM and the Activity [4] is reported as “inactive”. It also gave a Ratio IC50 (BSC-1 [5]) of 5 and a Ratio IC50 (BSC-1 [6]) of 1700.
In the case of `O=C(CC1CN(Cc2ccccc2)CCN1c1ccnc(-n2ccnc2)n1)NCc1ccc2c(c1)OCO2` (stereo unspecified), the IC50 [1] is reported as 1 nM, the IC50 [3] is reported as 13 nM and the Activity [4] is reported as “inactive”. The Ratio IC50 (BSC-1 [5]) was 7 and the Ratio IC50 (BSC-1 [6]) was 770.
In the case of `CCc1cc(N2CCC[C@@H]2C(=O)NCCc2ccc3c(c2)OCO3)nc(-n2ccnc2)n1`, the IC50 [1] is reported as 0.52 nM, the Ratio IC50 (Sf9 [2]) is reported as 170 and the IC50 [3] is reported as 25 nM. The Activity [4] was “inactive”, the Ratio IC50 (BSC-1 [5]) was 67 and the Ratio IC50 (BSC-1 [6]) was > 3800. It also gave an IC50 [7] of 16 nM and a Ratio IC50 (Sf9 [8]) of 280.
For `O=C(C[C@H]1CCCN1c1ccnc(-n2ccnc2)n1)NCc1ccc2c(c1)OCO2`, the IC50 [1] was 0.28 nM, the Ratio IC50 (Sf9 [2]) was 47 and the IC50 [3] was 5.6 nM. For the same compound, the Activity [4] was “inactive”, the Ratio IC50 (BSC-1 [5]) was 5 and the Ratio IC50 (BSC-1 [6]) was 2900. It also gave an IC50 [7] of 5.5 nM and a Ratio IC50 (Sf9 [8]) of 6.
With `O=C(CC1CCCCN1c1cc(-n2ccnc2)ncn1)NCc1ccc2c(c1)OCO2` (stereo unspecified) the IC50 [1] was 10 nM, the IC50 [3] was 100 nM and the Activity [4] was “inactive”. The Ratio IC50 (BSC-1 [5]) was 19 and the Ratio IC50 (BSC-1 [6]) was > 1000.
With `O=C(CC1CN(c2cccc(F)n2)CCN1c1ccnc(-n2ccnc2)n1)NCc1ccc2c(c1)OCO2` (stereo unspecified) the IC50 [1] was 0.28 nM, the IC50 [3] was 10 nM and the Activity [4] was “inactive”. The Ratio IC50 (BSC-1 [5]) was 6 and the Ratio IC50 (BSC-1 [6]) was 850.
In the case of `COc1ccc(CCNC(=O)CC2CCCCN2c2ccnc(-n3ccnc3)n2)cc1OC` (stereo unspecified), the IC50 [1] is reported as 12 nM, the IC50 [3] is reported as 680 nM and the Activity [4] is reported as “inactive”. The Ratio IC50 (BSC-1 [5]) was 1 and the Ratio IC50 (BSC-1 [6]) was 120.
For `O=C(CC1CCCCN1c1ccnc(-n2ccnc2)n1)NCc1ccc([N+](=O)[O-])cc1` (stereo unspecified), the IC50 [1] was 168 nM, the IC50 [3] was 940 nM and the Activity [4] was “inactive”. For the same compound, the Ratio IC50 (BSC-1 [5]) was > 10 and the Ratio IC50 (BSC-1 [6]) was 74.
With `O=C(CC1CN(C(=O)c2ccco2)CCN1c1ccnc(-n2ccnc2)n1)NCc1ccc2c(c1)OCO2` (stereo unspecified) the IC50 [1] was 0.67 nM, the IC50 [3] was 48 nM and the Activity [4] was “inactive”. For the same compound, the Ratio IC50 (BSC-1 [5]) was 6 and the Ratio IC50 (BSC-1 [6]) was 1000.
With `O=C(CC1CCCCN1c1cc(-c2ccccc2)nc(-n2ccnc2)n1)NCc1ccc2c(c1)OCO2` (stereo unspecified) the IC50 [1] was 67 nM, the IC50 [3] was 450 nM and the Activity [4] was “inactive”. The Ratio IC50 (BSC-1 [5]) was 4 and the Ratio IC50 (BSC-1 [6]) was 36.
For `O=C(CC1CN(C(=O)c2ccccc2)CCN1c1ccnc(-n2ccnc2)n1)NCc1ccc2c(c1)OCO2` (stereo unspecified), the IC50 [1] was 0.5 nM, the IC50 [3] was 85 nM and the Activity [4] was “inactive”. It also gave a Ratio IC50 (BSC-1 [5]) of 4 and a Ratio IC50 (BSC-1 [6]) of 220.
In the case of `O=C(CC1CCCCN1c1nccc(-n2ccnc2)n1)NCc1ccc2c(c1)OCO2` (stereo unspecified), the IC50 [1] is reported as 52 nM, the IC50 [3] is reported as 220 nM and the Activity [4] is reported as “inactive”. For the same compound, the Ratio IC50 (BSC-1 [5]) was 6 and the Ratio IC50 (BSC-1 [6]) was > 500.
With `O=C(CC1CN(Cc2ccco2)CCN1c1ccnc(-n2ccnc2)n1)NCc1ccc2c(c1)OCO2` (stereo unspecified) the IC50 [1] was 0.58 nM, the IC50 [3] was 13 nM and the Activity [4] was “inactive”. The Ratio IC50 (BSC-1 [5]) was 2 and the Ratio IC50 (BSC-1 [6]) was 1100.
For `O=C(CC1CN(C(=O)Nc2ccccc2)CCN1c1ccnc(-n2ccnc2)n1)NCc1ccc2c(c1)OCO2` (stereo unspecified), the IC50 [1] was 0.87 nM, the IC50 [3] was 25 nM and the Activity [4] was “inactive”. For the same compound, the Ratio IC50 (BSC-1 [5]) was 3 and the Ratio IC50 (BSC-1 [6]) was 350.
With `O=C(CC1CCCCN1c1ccnc(-n2ccnc2)n1)NCc1ccc2c(c1)OCO2` (stereo unspecified) the IC50 [1] was 0.5 nM, the IC50 [3] was 7 nM and the Activity [4] was “inactive”. It also gave a Ratio IC50 (BSC-1 [5]) of 5 and a Ratio IC50 (BSC-1 [6]) of 520.
In the case of `COc1cccc(CNC(=O)CC2CCCCN2c2ccnc(-n3ccnc3)n2)c1` (stereo unspecified), the IC50 [1] is reported as 3.7 nM, the IC50 [3] is reported as 230 nM and the Activity [4] is reported as “inactive”. The Ratio IC50 (BSC-1 [5]) was 4 and the Ratio IC50 (BSC-1 [6]) was > 430.

From ChEMBL document CHEMBL1142952, “Design, synthesis, and activity of 2-imidazol-1-ylpyrimidine derived inducible nitric oxide synthase dimerization inhibitors” (J Med Chem, 2007)
